Measurements published in ChEMBL document CHEMBL3244427, “Nonsteroidal antiinflammatory agents. 2. Derivatives/analogues of dibenz[b,e]oxepin-3-acetic acid” (J Med Chem, 1978).

Columns and labels:
Rattus norvegicus = test: Antiinflammatory activity in po dosed Donryu rat assessed as inhibition of carrageenan-induced paw edema; type: functional; conditions: read-out: ID50 (the source's name)
In short: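 Male Donryu rats weighing 130–160 g. Carrageenan was used to induce paw edema. ID50 was read from a regression line fitted by least squares, with 95% fiducial limits calculated by Filler's equation.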

[1] = Therapeutic index, ratio of UD50 for ulcerogenicity in po dosed Donryu rat assessed as gastric lesion to ID50 for antiinflammatory activity in po dosed Donryu rat assessed as inhibition of carrageenan-induced paw edema; type: organism-based, Stomach; conditions: in vivo, read-out: TI
[2] = Ulcerogenicity in po dosed Donryu rat assessed as gastric lesion; type: toxicity, organism-based, Stomach; conditions: in vivo, read-out: UD50 (the source's name)
In short: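 Male Donryu rats weighing 130–160 g. Gastric lesions were induced and then examined.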

[3] = Toxicity in po dosed Donryu rat assessed as mortality; type: organism-based; conditions: in vivo
In short: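 Acute toxicity was tested in male Donryu rats weighing 130–160 g, with mortality as the end point.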

[4] = Therapeutic index, ratio of LD50 for po dosed Donryu rat assessed as mortality to ID50 for antiinflammatory activity in po dosed Donryu rat assessed as inhibition of carrageenan-induced paw edema; type: organism-based; conditions: in vivo, read-out: TI

SMILES | ED50 (Rattus norvegicus) [µmol/kg] | further results
O=C(O)Cc1ccc2c(c1)C(O)c1ccccc1CO2 (stereo unspecified) | > 66.6 | 
CC(CO)c1ccc2c(c1)OCc1ccccc1C2=O (stereo unspecified) | 6 | 
CC1(C)OCC(COC(=O)Cc2ccc3c(c2)OCc2ccccc2C3=O)O1 (stereo unspecified) | 100 | selectivity ratio [1]: 5.6; TD50 [2]: 559 µmol/kg; LD50 [3]: 241 µmol/kg; selectivity ratio [4]: 2.4
CC(CO)c1ccc2c(c1)C(=O)c1ccccc1CO2 (stereo unspecified) | 28.3 | 
COc1ccc(C(=O)/C=C/c2ccc3c(c2)C(=O)c2ccccc2CO3)cc1 | > 122 | 
O=C1c2ccccc2COc2ccc(-c3nnn[nH]3)cc21 | > 64.7 | 
O=C1c2ccccc2COc2cc(-c3nnn[nH]3)ccc21 | > 64.7 | 
CC(=O)/C=C/c1ccc2c(c1)OCc1ccccc1C2=O | > 162 | 
O=C(Cc1ccc2c(c1)OCc1ccccc1C2=O)Oc1ccc(C(=O)O)cc1 | 91.6 | 
O=C(O)Cc1ccc2c(c1)OCc1ccsc1C2=O | 61.3 | 
O=C(O)Cc1ccc2c(c1)OCc1ccccc1C2 | 35 | 
O=C(O)Cc1ccc2c(c1)COc1ccccc1C2=O | 131 | 
O=C(O)Cc1ccc2c(c1)Cc1ccc(Cl)cc1CO2 | > 62.3 | 
O=C1c2ccccc2COc2ccc(Cc3nnn[nH]3)cc21 | > 61.6 | 
CC(C(=O)O)c1ccc2c(c1)OCc1ccccc1C2=O (stereo unspecified) | 2.7 | 
O=C(O)Cc1ccc2c(c1)OCc1ccccc1C2O (stereo unspecified) | > 66.6 | 
O=C(O)Cc1ccc2c(c1)SCc1ccsc1C2=O | > 62 | 

SMILES | ED50 (Rattus norvegicus) [µmol/kg] | further results
O=C(O)Cc1ccc2c(c1)C(=O)c1ccccc1CO2 [ISOXEPAC] | 50 | 
CC(=O)/C=C/c1ccc2c(c1)C(=O)c1ccccc1CO2 | > 162 | 
O=C(O)c1ccc2c(c1)OCc1ccccc1C2=O | > 70.8 | 
O=C(O)c1ccc2c(c1)C(=O)c1ccccc1CO2 | > 70.8 | 
O=C(Cc1ccc2c(c1)OCc1ccccc1C2=O)OCC(O)CO (stereo unspecified) | 31 | selectivity ratio [1]: 8.1; TD50 [2]: 252 µmol/kg; LD50 [3]: 278 µmol/kg; selectivity ratio [4]: 9
CC(C(=O)O)c1ccc2c(c1)OCc1ccsc1C2=O (stereo unspecified) | 43.7 | 
CC(=O)CCc1ccc2c(c1)OCc1ccccc1C2=O | 96.7 | 
O=C(O)Cc1ccc2c(c1)C(=O)c1sccc1CS2 | > 62 | 
O=C1c2ccccc2COc2cc(Cc3nnn[nH]3)ccc21 | > 61.6 | 
CCN(CC)CCOC(=O)Cc1ccc2c(c1)C(=O)c1ccccc1CO2 | 133 | 
CC(C(=O)O)c1ccc2c(c1)OCc1ccccc1C2 (stereo unspecified) | 12.7 | 
O=C(O)Cc1ccc2c(c1)Cc1ccccc1CO2 | 99.1 | 
O=C(O)Cc1ccc2c(c1)SCc1sccc1C2=O | 40 | 
CCOC(=O)CNC(=O)Cc1ccc2c(c1)OCc1ccccc1C2=O | > 50.9 | 
O=C(O)Cc1ccc2c(c1)C(=O)c1sccc1CO2 | 75.1 | 
NC(=O)Cc1ccc2c(c1)C(=O)c1ccccc1CO2 | > 67.4 | 
O=C(O)Cc1ccc2c(c1)OCc1ccccc1C2=O [OXEPINAC] | 12.9 | selectivity ratio [1]: 21.6; TD50 [2]: 279 µmol/kg; LD50 [3]: 383 µmol/kg; selectivity ratio [4]: 29.7
